According to ChEMBL document CHEMBL3352608, “Medicinal chemistry optimization of antiplasmodial imidazopyridazine hits from high throughput screening of a softfocus kinase library: part 2” (J Med Chem, 2014):
≈ marks a conversion by molar mass, not a printed value.

Key:
[1] = Aqueous solubility of the compound at pH 2; type: physicochemical; settings: buffer
[2] = Aqueous solubility of the compound at pH 6.5; type: physicochemical; settings: buffer
Liver microsome [3] = assay: Metabolic stability in human liver microsomes assessed as compound remaining after 30 mins; type: ADME; settings: 0.5 h
Outline: (§1)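 One-point microsomal stability test: compound incubated 30 min with human, rat or mouse liver microsomes; percentage of parent remaining measured.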

Liver microsome [4] = assay: Metabolic stability in rat liver microsomes assessed as compound remaining after 30 mins; type: ADME; settings: 0.5 h; outline: as §1
Liver = assay: Metabolic stability in mouse liver microsomes assessed as compound remaining after 30 mins; type: ADME; settings: 0.5 h; outline: as §1
Plasmodium falciparum [5] = assay: Antiplasmodial activity against Plasmodium falciparum K1 by [3H]hypoxanthine incorporation assay; type: functional, organism-based
Outline: (§2)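 Modified [3H]-hypoxanthine incorporation assay on P. falciparum asexual cultures, chloroquine and artesunate as references in every run. IC50 values are means of ≥2 independent experiments; individual values mostly within 2-fold (maximum 3-fold).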

Plasmodium falciparum [6] = assay: Antiplasmodial activity against Plasmodium falciparum NF54 by [3H]hypoxanthine incorporation assay; type: functional, organism-based; outline: as §2
CHO = assay: Cytotoxicity against CHO cells; type: cell-based, Cricetulus griseus; settings: chinese hamster
[7] = Selectivity index, ratio of IC50 for CHO cells to IC50 for Plasmodium falciparum; type: toxicity, cell-based; settings: hamster, read-out: Ratio IC50
[8] = system: CHO cells (Cricetulus griseus); assay: Cytotoxicity against Chinese hamster CHO cells
[9] = system: CHO cells (Cricetulus griseus); assay: Selectivity index, ratio of IC50 for Chinese hamster CHO cells to IC50 for Plasmodium falciparum
[10] = biological target: Voltage-gated inwardly rectifying potassium channel KCNH2 (Homo sapiens, UniProt Q12809); assay: Inhibition of human ERG channel by patch clamp technique
Voltage-gated inwardly rectifying potassium channel KCNH2, sequence (Q12809 whole entry): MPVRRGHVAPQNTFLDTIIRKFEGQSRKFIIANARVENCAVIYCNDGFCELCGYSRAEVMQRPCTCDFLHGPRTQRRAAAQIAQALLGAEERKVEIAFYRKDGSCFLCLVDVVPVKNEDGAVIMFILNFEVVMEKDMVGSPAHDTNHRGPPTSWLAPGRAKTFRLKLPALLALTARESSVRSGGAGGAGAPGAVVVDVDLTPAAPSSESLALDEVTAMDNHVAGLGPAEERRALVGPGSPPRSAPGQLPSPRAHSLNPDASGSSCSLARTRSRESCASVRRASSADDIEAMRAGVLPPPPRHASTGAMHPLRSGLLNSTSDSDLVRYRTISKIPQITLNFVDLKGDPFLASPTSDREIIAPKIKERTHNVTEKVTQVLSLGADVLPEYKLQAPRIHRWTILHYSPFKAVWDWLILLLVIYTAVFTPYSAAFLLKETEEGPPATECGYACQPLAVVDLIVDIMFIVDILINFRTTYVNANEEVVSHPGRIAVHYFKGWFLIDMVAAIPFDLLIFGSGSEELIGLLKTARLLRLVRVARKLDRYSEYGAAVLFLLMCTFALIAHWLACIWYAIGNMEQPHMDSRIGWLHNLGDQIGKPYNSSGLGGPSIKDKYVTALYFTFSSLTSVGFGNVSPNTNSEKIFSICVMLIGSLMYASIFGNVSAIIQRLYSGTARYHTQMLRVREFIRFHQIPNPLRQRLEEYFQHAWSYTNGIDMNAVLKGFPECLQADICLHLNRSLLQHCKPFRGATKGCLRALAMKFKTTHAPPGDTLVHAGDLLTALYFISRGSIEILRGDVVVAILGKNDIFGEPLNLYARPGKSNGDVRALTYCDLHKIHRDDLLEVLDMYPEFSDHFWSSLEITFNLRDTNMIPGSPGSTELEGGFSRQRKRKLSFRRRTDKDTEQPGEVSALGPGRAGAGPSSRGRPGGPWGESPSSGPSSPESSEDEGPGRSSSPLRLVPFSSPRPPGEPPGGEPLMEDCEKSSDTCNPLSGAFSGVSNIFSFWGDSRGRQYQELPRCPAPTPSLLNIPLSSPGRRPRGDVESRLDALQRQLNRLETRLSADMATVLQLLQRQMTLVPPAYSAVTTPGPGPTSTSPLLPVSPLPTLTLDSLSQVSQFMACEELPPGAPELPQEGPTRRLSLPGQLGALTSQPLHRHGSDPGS

Plasmodium berghei = assay: Antimalarial activity against Plasmodium berghei ANKA infected in mouse assessed as reduction in parasitemia at 50 mg/kg/day, po qd administered for 4 days relative to control; type: functional; set-up: Activity: scale not given: the % may be the effect or the level left
Outline: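 Mice (n = 3) infected with GFP-transfected P. berghei ANKA; compound in HPMC suspension vehicle given orally once daily at 4, 24, 48 and 72 h after infection. Blood collected day 4 (96 h post-infection); parasitemia by flow cytometry (detection limit 0.1%). Activity = difference in mean % parasitemia between control and treated groups, as % of control.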

[11] = Plasma concentration in mouse infected with Plasmodium berghei ANKA at 50 mg/kg/day, po after 1 hr by HPLC analysis; type: ADME, organism-based; set-up: route oral
Outline: (§3)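 P. berghei-infected mice dosed orally at 50 mg/kg daily for 4 days; blood sampled 1, 4 and 24 h after the first dose and analysed by HPLC for drug levels.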

[12] = Plasma concentration in mouse infected with Plasmodium berghei ANKA at 50 mg/kg/day, po after 4 hrs by HPLC analysis; type: ADME, organism-based; set-up: route oral; outline: as §3
[13] = Plasma concentration in mouse infected with Plasmodium berghei ANKA at 50 mg/kg/day, po after 24 hrs by HPLC analysis; type: ADME, organism-based; set-up: route oral; outline: as §3

Row | SMILES | solubility [1] [µM] | solubility [2] [µM] | Stability (Liver microsome [3]) | Stability (Liver microsome [4]) | Stability (Liver) | IC50 (Plasmodium falciparum [5]) [nM] | IC50 (Plasmodium falciparum [6]) [nM] | further results
1 | CS(=O)(=O)c1ccc(-c2cnc3ccc(-c4cccc(C(=O)NCCO)c4)nn23)cc1 | > 200 | > 100 | Unstable | Unstable | Unstable | – | – | –
2 | CS(=O)(=O)c1ccc(-c2cnc3ccc(-c4cncc(S(C)(=O)=O)c4)nn23)cc1 | < 5 | < 5 | – | – | – | 82 | 96 | –
3 | CS(=O)(=O)c1ccc(-c2cnc3ccc(-c4cncc(C(F)(F)F)c4)nn23)cc1 | < 5 | < 5 | – | – | – | – | 1050 | –
4 | CS(=O)(=O)c1ccc(-c2cnc3ccc(-c4ccnc(C(F)(F)F)c4)nn23)cc1 | 5.4 (≈ 2.26 µg/mL) | < 5 | – | – | – | 26 | 45 | Activity (CHO): Non-toxic; selectivity ratio [7]: > 1000; Activity [8]: Non-toxic; selectivity ratio [9]: > 1000
5 | CS(=O)(=O)c1ccc(-c2cnc3ccc(-c4cncc(N)c4)nn23)cc1 | 174 (≈ 63.6 µg/mL) | 15 (≈ 5.48 µg/mL) | – | – | – | 55 | 69 | –
6 | CS(=O)(=O)c1cccc(-c2ccc3ncc(-c4ccc(S(C)(=O)=O)nc4)n3n2)c1 | < 5 | < 5 | – | – | – | 9.9 | 12 | –
7 | CS(=O)(=O)c1cccc(-c2ccc3ncc(-c4cncc(S(C)(=O)=O)c4)n3n2)c1 | 16 (≈ 6.86 µg/mL) | < 5 | – | – | – | 42 | 58 | –
8 | CS(=O)(=O)c1cccc(-c2ccc3ncc(-c4ccc(N)nc4)n3n2)c1 | 192 (≈ 70.2 µg/mL) | < 5 | – | – | – | 19 | 23 | –
9 | CS(=O)(=O)c1cncc(-c2ccc3ncc(-c4ccc(S(C)(=O)=O)nc4)n3n2)c1 | 52 (≈ 22.3 µg/mL) | 13 (≈ 5.58 µg/mL) | – | – | – | 610 | 808 | –
10 | CS(=O)(=O)c1cncc(-c2ccc3ncc(-c4cncc(S(C)(=O)=O)c4)n3n2)c1 | 183 (≈ 78.6 µg/mL) | 53 (≈ 22.8 µg/mL) | – | – | – | 473 | 636 | –
11 | CS(=O)(=O)c1cncc(-c2ccc3ncc(-c4ccc(S(=O)(=O)C5CC5)cc4)n3n2)c1 | < 5 | < 5 | – | – | – | 484 | 662 | –
12 | C[S+]([O-])c1cccc(-c2ccc3ncc(-c4ccc(S(C)(=O)=O)cc4)n3n2)c1 (centres undefined) | 188 (≈ 77.4 µg/mL) | 157 (≈ 64.6 µg/mL) | Unstable | Unstable | Unstable | 36 | 39 | IC50 [10]: 4000 nM; Activity (Plasmodium berghei): 99.8%; MSD (Plasmodium berghei): 14 days; concentration at 1 h [11]: 590 nM; concentration at 4 h [12]: 490 nM
13 | CS(=O)(=O)c1ccc(-c2cnc3ccc(-c4cccc(S(=O)(=O)CCO)c4)nn23)cc1 | 190 (≈ 86.9 µg/mL) | 8.6 (≈ 3.93 µg/mL) | – | – | – | – | 2.2 | –
14 | CS(=O)(=O)c1ccc(-c2cnc3ccc(-c4cccc(C(=O)N5CCC(O)CC5)c4)nn23)cc1 | > 200 | 178 (≈ 84.8 µg/mL) | Stable | Stable | Stable | – | 6.5 | –
15 | CS(=O)(=O)c1cccc(-c2ccc3ncc(-c4ccc(S(=O)(=O)N5CCNCC5)cc4)n3n2)c1 | 166 (≈ 82.6 µg/mL) | 162 (≈ 80.6 µg/mL) | Unstable | Unstable | Unstable | 8.8 | 14 | –
16 | C[S+]([O-])c1ccc(-c2cnc3ccc(-c4cccc(S(C)(=O)=O)c4)nn23)cc1 (centres undefined) | 207 (≈ 85.2 µg/mL) | 98 (≈ 40.3 µg/mL) | Stable | Stable | Stable | – | 6.5 | Activity (Plasmodium berghei): 99.7%; MSD (Plasmodium berghei): 14 days
17 | CS(=O)(=O)c1cccc(-c2ccc3ncc(-c4ccc(C(=O)N5CCC(O)C5)cc4)n3n2)c1 (centres undefined) | 191 (≈ 88.3 µg/mL) | 177 (≈ 81.9 µg/mL) | Stable | Stable | Stable | 21 | 18 | IC50 [10]: > 33000 nM; Activity (Plasmodium berghei): <40%; MSD (Plasmodium berghei): 4 days; concentration at 4 h [12]: < 10 nM; concentration at 24 h [13]: < 10 nM
18 | CS(=O)(=O)c1cccc(-c2ccc3ncc(-c4ccc(S(=O)(=O)CCCN)cc4)n3n2)c1 | > 200 | 180 (≈ 84.7 µg/mL) | Stable | Stable | Stable | 9.4 | 11 | Activity (CHO): Non-toxic; selectivity ratio [7]: > 1000; Activity [8]: Non-toxic; selectivity ratio [9]: > 1000
19 | C[S+]([O-])c1cccc(-c2ccc3ncc(-c4ccc(C(N)=O)cc4)n3n2)c1 (centres undefined) | 112 (≈ 42.2 µg/mL) | < 5 | – | – | – | – | 103 | –
20 | C[S+]([O-])c1ccc(-c2cnc3ccc(-c4cccc([S+](C)[O-])c4)nn23)cc1 (centres undefined) | 205 (≈ 81.1 µg/mL) | 192 (≈ 75.9 µg/mL) | Unstable | Unstable | Unstable | 30 | 35 | IC50 [10]: 12000 nM; Activity (Plasmodium berghei): 99.8%; MSD (Plasmodium berghei): 25 days; concentration at 1 h [11]: 2440 nM; concentration at 4 h [12]: 760 nM
21 | CS(=O)(=O)c1cncc(-c2cnc3ccc(-c4cccc(S(=O)(=O)C5CC5)c4)nn23)c1 | 18 (≈ 8.18 µg/mL) | < 5 | – | – | – | 31 | 37 | –
22 | CS(=O)(=O)c1ccc(-c2cnc3ccc(-c4cccc(S(=O)(=O)C5CC5)c4)nn23)cn1 | < 5 | < 5 | – | – | – | 2 | 3.3 | –
23 | O=S(=O)(c1cccc(-c2ccc3ncc(-c4ccc(-c5nnn[nH]5)cc4)n3n2)c1)C1CC1 | < 5 | 183 (≈ 81.2 µg/mL) | – | – | – | 25 | 43 | IC50 [10]: > 33000 nM; Activity (Plasmodium berghei): <40%; MSD (Plasmodium berghei): 4 days
24 | NC(=O)c1ccc(-c2cnc3ccc(-c4cccc(S(=O)(=O)C5CC5)c4)nn23)cc1 | 6.3 (≈ 2.64 µg/mL) | < 5 | – | – | – | 1.2 | 1.5 | Activity (CHO): Non-toxic; selectivity ratio [7]: > 1000; Activity [8]: Non-toxic; selectivity ratio [9]: > 1000
25 | CS(=O)(=O)c1cccc(-c2ccc3ncc(-c4ccc(C(=O)N5CCNCC5)cc4)n3n2)c1 | – | – | Stable | Stable | Stable | – | – | Activity (Plasmodium berghei): <40%; MSD (Plasmodium berghei): 4 days
26 | CS(=O)(=O)c1cccc(-c2ccc3ncc(-c4ccc(C(=O)O)cc4)n3n2)c1 | – | – | – | – | – | – | – | Activity (CHO): Non-toxic; selectivity ratio [7]: > 1000; Activity [8]: Non-toxic; selectivity ratio [9]: > 1000
